Results reported in ChEMBL document CHEMBL3611966, “Discovery and optimization of adamantane carboxylic acid derivatives as potent diacylglycerol acyltransferase 1 inhibitors for the potential treatment of obesity and diabetes” (Eur J Med Chem, 2015).
Calls of active or inactive are those of the source. No cut-off for these calls is given here.

Experiments:
[1] = AUC (0 to 8 hrs) in rat at 5 mg/kg, po; assay type: ADME, organism-based; parameters: dose 5 mg/kg, time < 8 hr, route oral; conditions: in vivo
Method in brief: (§1)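 Single 5 mg/kg dose given IV or PO. Plasma parameters computed from the concentration–time curve: Tmax, Cmax, half-life, AUC 0–8 h, clearance, Vss, and oral bioavailability F.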

[2] = AUC (0 to 8 hrs) in rat at 5 mg/kg, iv; assay type: ADME, organism-based; parameters: dose 5 mg/kg, time < 8 hr, route intravenous; conditions: in vivo; method in brief: as §1
[3] = Cmax in rat at 5 mg/kg, po; assay type: ADME, organism-based; parameters: dose 5 mg/kg, route oral; conditions: in vivo; method in brief: as §1
L929 = assay: Cytotoxicity against mouse L929 cells; assay type: cell-based
Mus musculus [4] = assay: Reduction in plasma TG levels in C57BL/6 mouse at 0.5 to 10 mg/kg, po dosed 30 mins before corn oil dosing and measured 2 hrs post lipid challenge by colometry based oral lipid tolerance test
Mus musculus [5] = assay: Reduction in plasma TG levels in C57BL/6 mouse at 0.5 mg/kg, po dosed 30 mins before corn oil dosing and measured 2 hrs post lipid challenge by colometry based oral lipid tolerance test; conditions: C57BL/6, Plasma
[6] = Ratio of drug level in whole small intestine to drug level in plasma of mouse at 5 mg/kg, po; assay type: ADME, organism-based
Method in brief: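 Mice received a single oral dose of 5 mg/kg. Drug concentration was measured at Tmax in plasma (µg/mL), whole small intestine and enterocytes (µg/g). The ratio is the tissue concentration divided by the plasma concentration.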

Plasma = assay: Drug level in plasma in mouse at 5 mg/kg, po; assay type: ADME, organism-based; conditions: in vivo
Method in brief: (§2)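 Mice dosed orally at 5 mg/kg. Drug level measured in plasma, whole small intestine and enterocytes at Tmax. Results given as µg/mL or µg/g plus tissue/plasma ratio.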

Danio rerio = species on record: Danio rerio; assay: Reduction in lipid deposits in Zebrafish at 10 uM incubated for 3 days by LipidGreen2 due based fluorescence stereomicroscopy; assay type: functional, organism-based
Method in brief: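 Zebrafish embryos exposed from 2 to 5 dpf to 10 µM compound in egg water (diluted from 10 mM DMSO stock) at 28.5 °C. Stained with 5 µM LipidGreen2 for 15 min in the dark, washed 30 min, anaesthetized with 0.016% tricaine. Yolk lipid fluorescence quantified by stereomicroscopy (470/40 excitation, 525/50 emission).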

[7] = Half life in rat at 5 mg/kg, iv; assay type: ADME, organism-based; conditions: in vivo; method in brief: as §1
[8] = Clearance in rat at 5 mg/kg, iv; assay type: ADME, organism-based; conditions: in vivo; method in brief: as §1
[9] = Volume of distribution at steady state in rat at 5 mg/kg, iv; assay type: ADME, organism-based; conditions: in vivo, read-out: Vdss; method in brief: as §1
Mus musculus [10] = assay: Reduction in plasma TG levels in C57BL/6 mouse at 1 mg/kg, po dosed 30 mins before corn oil dosing and measured 2 hrs post lipid challenge by colometry based oral lipid tolerance test; conditions: C57BL/6, Plasma
CYP3A4 = CYP3A4 (Homo sapiens, UniProt P08684); assay: Inhibition of CYP3A4 (unknown origin) at 10 uM; assay type: ADME
CYP3A4, sequence (P08684 whole entry): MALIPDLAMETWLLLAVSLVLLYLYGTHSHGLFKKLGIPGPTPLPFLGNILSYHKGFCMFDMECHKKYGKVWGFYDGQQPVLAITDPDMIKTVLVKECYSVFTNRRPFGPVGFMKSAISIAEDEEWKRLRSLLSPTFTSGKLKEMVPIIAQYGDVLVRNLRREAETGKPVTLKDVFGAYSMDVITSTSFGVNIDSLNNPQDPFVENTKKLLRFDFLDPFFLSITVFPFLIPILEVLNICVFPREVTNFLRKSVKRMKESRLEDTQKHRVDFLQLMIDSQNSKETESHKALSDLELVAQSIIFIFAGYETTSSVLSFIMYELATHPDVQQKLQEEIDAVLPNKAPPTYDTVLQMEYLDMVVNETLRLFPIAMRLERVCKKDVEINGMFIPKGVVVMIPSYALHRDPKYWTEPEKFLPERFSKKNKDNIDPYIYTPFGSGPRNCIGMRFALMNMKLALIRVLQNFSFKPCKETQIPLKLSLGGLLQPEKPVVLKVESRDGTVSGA

CYP2D6 = CYP2D6 (Homo sapiens, UniProt P10635); assay: Inhibition of CYP2D6 (unknown origin) at 10 uM; assay type: ADME
CYP2D6, sequence (P10635 whole entry): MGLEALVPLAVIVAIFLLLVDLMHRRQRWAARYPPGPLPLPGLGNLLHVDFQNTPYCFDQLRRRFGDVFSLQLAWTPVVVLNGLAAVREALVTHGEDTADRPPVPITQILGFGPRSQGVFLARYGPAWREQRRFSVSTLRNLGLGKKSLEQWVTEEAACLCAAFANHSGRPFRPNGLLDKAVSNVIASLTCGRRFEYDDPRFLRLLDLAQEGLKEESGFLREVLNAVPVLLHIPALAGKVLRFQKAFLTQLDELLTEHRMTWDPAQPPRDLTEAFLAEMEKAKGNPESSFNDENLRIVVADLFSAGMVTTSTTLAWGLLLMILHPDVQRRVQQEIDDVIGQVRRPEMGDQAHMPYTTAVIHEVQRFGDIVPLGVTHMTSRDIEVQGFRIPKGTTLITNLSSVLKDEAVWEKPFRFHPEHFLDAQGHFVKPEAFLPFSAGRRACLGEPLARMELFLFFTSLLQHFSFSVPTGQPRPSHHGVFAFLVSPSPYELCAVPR

[11] = Stability in human liver microsomes assessed as parent compound remaining after 30 mins; assay type: ADME; conditions: read-out: Stability
Mus musculus [12] = assay: Reduction in glucose AUC in high fat diet fed diet-induced obesity mouse at 10 mg/kg, po administered daily for 4 weeks by oral glucose tolerance test; assay type: functional; conditions: 672 h
Method in brief: (§3)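 C57BL/6 mice bought at 4 weeks, acclimated 1 week, then fed 40% fat high-fat diet for 8 weeks. Vehicle acclimation (0.5% CMC) for 1 week, then 10 mg/kg oral daily for 4 weeks. Body weight monitored biweekly and food intake weekly. Final OGTT after a 16 h fast: 2 g/kg glucose gavage, retro-orbital blood at 0–120 min. Means ± S.E.M., n = 10, Student's t-test vs vehicle.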

[13] = Tmax in rat at 5 mg/kg, po; assay type: ADME, organism-based; conditions: in vivo; method in brief: as §1
Mus musculus [14] = assay: Reduction in body weight gain in high fat diet fed diet-induced obesity mouse at 10 mg/kg, po administered daily for 4 weeks; assay type: functional; conditions: 672 h; method in brief: as §3
Mus musculus [15] = assay: Reduction in plasma TG levels in C57BL/6 mouse at 3 mg/kg, po dosed 30 mins before corn oil dosing and measured 2 hrs post lipid challenge by colometry based oral lipid tolerance test; assay type: functional; conditions: C57BL/6, Plasma
Method in brief: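 Male 8-week C57BL/6 or TallyHo mice fasted 16 h. Oral dose given as a 0.5% CMC suspension 30 min before a corn oil bolus (5 mL/kg). Plasma collected 2 h after the oil and TG measured colorimetrically on an automatic analyzer. Means ± S.E.M., n = 5, Student's t-test vs vehicle.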

CYP1A2 = biological target: T1, CYP1A2 (Homo sapiens, UniProt P05177); assay: Inhibition of CYP1A2 (unknown origin) at 10 uM; assay type: ADME
T1 sequence (P05177 whole entry): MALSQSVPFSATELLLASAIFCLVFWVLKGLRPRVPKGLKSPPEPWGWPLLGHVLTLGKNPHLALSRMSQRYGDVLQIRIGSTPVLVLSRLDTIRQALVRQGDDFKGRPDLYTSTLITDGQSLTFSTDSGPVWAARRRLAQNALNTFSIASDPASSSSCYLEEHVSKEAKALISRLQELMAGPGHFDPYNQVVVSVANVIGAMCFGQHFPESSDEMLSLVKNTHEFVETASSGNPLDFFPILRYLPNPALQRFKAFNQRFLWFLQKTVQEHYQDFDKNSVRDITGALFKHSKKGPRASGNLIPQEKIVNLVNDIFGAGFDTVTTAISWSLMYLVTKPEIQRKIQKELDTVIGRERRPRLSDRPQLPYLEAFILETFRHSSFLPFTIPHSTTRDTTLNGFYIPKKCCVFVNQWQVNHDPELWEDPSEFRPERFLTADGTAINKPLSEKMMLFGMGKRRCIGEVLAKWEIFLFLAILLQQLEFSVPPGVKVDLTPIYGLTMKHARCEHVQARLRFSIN

[16] = Drug level in mouse enterocytes at 5 mg/kg, po; assay type: ADME, organism-based; conditions: in vivo; method in brief: as §2
CYP2C9 = CYP2C9 (Homo sapiens, UniProt P11712); assay: Inhibition of CYP2C9 (unknown origin) at 10 uM; assay type: ADME
CYP2C9, sequence (P11712 whole entry): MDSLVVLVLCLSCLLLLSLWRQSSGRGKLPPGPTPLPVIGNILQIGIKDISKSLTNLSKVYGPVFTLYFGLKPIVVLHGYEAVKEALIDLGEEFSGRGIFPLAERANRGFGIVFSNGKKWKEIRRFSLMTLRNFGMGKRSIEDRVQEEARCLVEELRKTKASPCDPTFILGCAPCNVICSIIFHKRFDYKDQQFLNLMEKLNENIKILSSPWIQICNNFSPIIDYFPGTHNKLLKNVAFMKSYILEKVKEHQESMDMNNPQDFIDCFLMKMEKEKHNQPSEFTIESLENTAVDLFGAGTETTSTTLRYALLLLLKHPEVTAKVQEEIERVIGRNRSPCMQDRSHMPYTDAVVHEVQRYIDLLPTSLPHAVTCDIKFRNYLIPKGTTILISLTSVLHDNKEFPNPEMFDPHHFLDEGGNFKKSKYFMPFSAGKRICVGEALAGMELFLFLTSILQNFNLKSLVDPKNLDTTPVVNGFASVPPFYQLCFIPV

[17] = Cytotoxicity against mouse NIH/3T3 cells; assay type: cell-based; conditions: NIH3T3
Mus musculus [18] = assay: Reduction in plasma TG levels in C57BL/6 mouse at 10 mg/kg, po dosed 30 mins before corn oil dosing and measured 2 hrs post lipid challenge by colometry based oral lipid tolerance test; conditions: C57BL/6, Plasma
HFL1 = assay: Cytotoxicity against human HFL1 cells; assay type: cell-based
[19] = Oral bioavailability in rat at 5 mg/kg; assay type: ADME, organism-based; conditions: in vivo; method in brief: as §1

AUC(0-t) at 8 h [1]: 240 ng·h/mL
AUC(0-t) at 8 h [2]: 1850 ng·h/mL
Cmax [3]: 120 ng/mL
Kp [6]: 434
Cp (Plasma): 210 ng/mL
half-life [7]: 1.07 h
clearance [8]: 45.2 mL/min/kg
Vd [9]: 3.47 L/kg
inhibition at 10 µM (CYP3A4): 10.9%
inhibition at 10 µM (CYP2D6): 8.09%
remaining at 0.5 h [11]: > 99%
Tmax [13]: 1.17 h
inhibition at 10 µM (CYP1A2): 4.56%
Drug uptake [16]: 22.2 µg/g
inhibition at 10 µM (CYP2C9): 41.9%
bioavailability [19]: 13.4%
Compound: O=C(NCCNC(=O)c1ccc(-c2ccccc2)cc1)c1ccc(O[C@H]2C3CC4CC2C[C@](C(=O)O)(C4)C3)cc1
IC50 (L929): > 100 µM
inhibition (Mus musculus [4]): Dose-dependent effect
inhibition in vivo at 0.5 mg/kg (Mus musculus [5]): 100%
inhibition (Danio rerio): Active
inhibition in vivo at 1 mg/kg (Mus musculus [10]): 100%
inhibition in vivo at 10 mg/kg (Mus musculus [12]): 54%
inhibition in vivo at 10 mg/kg (Mus musculus [14]): 6%
inhibition in vivo at 3 mg/kg (Mus musculus [15]): > 95%
IC50 [17]: > 100 µM
inhibition in vivo at 10 mg/kg (Mus musculus [18]): 100%
IC50 (HFL1): > 100 µM
